Data: ChEMBL document CHEMBL1125518, “Sulfonylureas: a new class of cancer chemotherapeutic agents” (1992)

Key:
Assay type in all cases: functional
[1] = tested on: 6C3HED; test: Inhibition of tumor growth of 6C3HED lymphosarcoma tumor cell line in mice at a dose of 300 mg/kg given orally (daily x 8); conditions: Mus musculus, route oral
Outline: (§1)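 C3H mice received subcutaneous 1-2 mm 6C3HED lymphosarcoma fragments, which grew for 1 day before treatment. The agent was suspended in 2.5% emulphor and given by oral gavage once daily on days 2-9. On day 10, intact tumors were measured by calipers to estimate tumor weight. Percent inhibition was taken from treated versus untreated control tumor weights, mostly with 10 mice per group.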

[2] = tested on: 6C3HED; test: Inhibition of tumor growth of 6C3HED lymphosarcoma tumor cell line in mice at a dose of 150 mg/kg given orally(daily x 8); conditions: Mus musculus, po; outline: as §1
[3] = tested on: 6C3HED; test: Inhibition of tumor growth of 6C3HED lymphosarcoma tumor cell line in mice at a dose of 200 mg/kg given orally(daily x 8); conditions: Mus musculus, po; outline: as §1
[4] = tested on: CX-1; test: Inhibition of tumor growth of CX-1 cell line at 600 mg/kg; conditions: Homo sapiens
[5] = tested on: Mus musculus; test: Lethal dose against C3H mouse with subcutaneously implanted 6C3HED lymphosarcoma; conditions: sc
Outline: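 C3H mice bearing subcutaneously implanted 6C3HED lymphosarcoma fragments (1-2 mm), grown 1 day before treatment. Compound suspended in 2.5% emulphor and given po by gavage daily × 8 (days 2-9). Deaths from drug toxicity were recorded to give the lethal dose.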

Row | Compound | inhibition in vivo at 300 mg/kg [1] | inhibition in vivo at 150 mg/kg [2] | inhibition in vivo at 200 mg/kg [3] | inhibition in vivo at 600 mg/kg [4] | LD50 [5]
1 | Cc1ccsc1S(=O)(=O)NC(=O)Nc1ccc(Cl)cc1 | 62% | 17% |  |  | 
2 | Cc1cc(S(=O)(=O)NC(=O)Nc2ccc(Cl)cc2)sc1C | 73% | 42% |  |  | 
3 | CCc1csc(S(=O)(=O)NC(=O)Nc2ccc(Cl)cc2)c1 | 93% | 55% |  |  | 
4 | O=C(Nc1ccc(Cl)cc1)NS(=O)(=O)c1cccs1 | 66% | 16% |  |  | 
5 | CC(C)(C)c1ccc(S(=O)(=O)NC(=O)Nc2ccc(Cl)cc2)s1 | 10% | 7% |  |  | 
6 | O=C(Nc1ccc(Cl)c(Cl)c1)NS(=O)(=O)c1cc2c(s1)CCCC2 |  |  | 44% |  | 
7 | CSc1ccc(S(=O)(=O)NC(=O)Nc2ccc(Cl)cc2)s1 | 62% | 29% |  |  | 
8 | COc1ccc(S(=O)(=O)NC(=O)Nc2ccc(Cl)cc2)s1 | 100% | 93% |  | 62% | 450 mg/kg
9 | O=C(Nc1ccc(Cl)cc1)NS(=O)(=O)c1scc2c1CCC2 | 51% | 36% |  |  | 
10 | COc1csc(S(=O)(=O)NC(=O)Nc2ccc(Cl)cc2)c1 | 69% | 36% |  |  | 
11 | O=C(Nc1ccc(Cl)cc1)NS(=O)(=O)c1ccc(Cl)s1 | 89% | 58% |  |  | 
12 | CCc1ccsc1S(=O)(=O)NC(=O)Nc1ccc(Cl)cc1 | 25% | 21% |  |  | 
13 | Cc1ccc(S(=O)(=O)NC(=O)Nc2ccc(Cl)c(Cl)c2)s1 | 61% | 24% |  |  | 
14 | CCc1ccc(S(=O)(=O)NC(=O)Nc2ccc(Cl)cc2)o1 | 80% | 57% |  |  | 
15 | CCCOc1ccc(S(=O)(=O)NC(=O)Nc2ccc(Cl)cc2)s1 | 63% | 44% |  |  | 
16 | CCc1sc(S(=O)(=O)NC(=O)Nc2ccc(Cl)cc2)cc1C | 58% | 26% |  |  | 
17 | CCOc1ccc(S(=O)(=O)NC(=O)Nc2ccc(Cl)cc2)s1 | 96% | 69% |  |  | 
18 | O=C(Nc1ccc(Cl)cc1)NS(=O)(=O)c1cc(Br)c(Br)s1 | 52% | 25% |  |  | 
19 | CCc1ccc(S(=O)(=O)NC(=O)Nc2ccc(Cl)cc2)s1 | 89% | 57% |  |  | 
20 | O=C(Nc1ccc(Cl)cc1)NS(=O)(=O)c1scc2c1CCCC2 | 15% | 0% |  |  | 
21 | O=C(Nc1ccc(Cl)cc1)NS(=O)(=O)c1cc2c(s1)CCC2 | 16% | 16% |  |  | 
22 | CC(C)c1ccc(S(=O)(=O)NC(=O)Nc2ccc(Cl)cc2)s1 | 63% | 42% |  |  | 
23 | CCc1ccc(S(=O)(=O)NC(=O)Nc2ccc(Cl)cc2)[nH]1 | 56% |  |  |  | 
24 | CCCc1ccc(S(=O)(=O)NC(=O)Nc2ccc(Cl)cc2)s1 | 39% | 38% |  |  | 
